Data reported in PubChem BioAssay.
Some of the results follow. Records with an inconclusive call do not appear. A number with no mark means an inactive call. The source made the active and inactive calls.

Legend:
[1] = target: Solute carrier family 12 member 5 (Homo sapiens) (UniProt Q9H2X9); assay: KCC2 modulators in sodium-free buffer, confirmation, cell-based, HEK293 KCC2, thallium flux, secondary assay (AID 1713;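 active = thallium flux slope above the same plate's solvent-only control mean plus 3 SD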); conditions: FluoZin2 fluorescence, at 10 µM, active compounds read high
Summary of the method: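 Test system: KCC2-expressing HEK cells. Medium: Sodium-free N-methylglucamine chloride buffer. Schedule: dye loading 48 min. Technique: kinetic thallium-flux fluorescence imaging.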

PubChem AID 1714 = conditions: HEK293-KCC2 + bumetanide/ouabain, thallium flux FluoZin2; at 10 µM; active compounds read high
Summary of the method: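 Test system – KCC2-expressing HEK cells · Medium – HBSS-HEPES with ouabain and bumetanide · Reagent – thallium stimulus · Dosing – 10 µM single dose · Times – 48 min dye loading · Technique – kinetic FluoZin2 fluorescence, ex 480/em 540 nm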

[2] = target: Solute carrier family 12 member 5 (Homo sapiens) (UniProt Q9H2X9); assay: KCC2 modulators without ouabain present, confirmation, cell-based, HEK293 KCC2, thallium flux, FluoZin2, secondary assay 2 (AID 1715); conditions: HEK293-KCC2, thallium flux FluoZin2 fluorescence; at 10 µM; actives lie on both sides; F/F0 rise rate, 10–20 s post-thallium;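 note: raw slope with 0.1% DMSO as baseline and bumetanide as block control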
[3] = thallium flux modulation in parental HEK cells, confirmation, counter-screen for KCC2 modulator project, cell-based, counterscreen 1 (AID 1716;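 active = thallium flux rate significantly above the same plate's solvent-only control wells, beyond their mean plus 3 SD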); conditions: HEK293 parental cells, thallium flux FluoZin2, ouabain; at 10 µM; baseline-ratio fluorescence slope, 10–20 s after thallium
[4] = target: Solute carrier family 12 member 5 (Homo sapiens) (UniProt Q9H2X9); assay: KCC2 inhibitors and activators, ouabain retest, confirmation, HEK-KCC2 cells (AID 1717;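 active = thallium flux slope beyond 3 SD from same-plate DMSO control mean in most replicates, usually higher, sometimes lower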;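 note: slope of initial-normalized fluorescence between seconds 10 and 20 after thallium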); conditions: HEK293-KCC2, thallium flux FluoZin2 fluorescence, at 10 µM, bidirectional: low = inhibitor, high = activator
[5] = native HEK Tl+ uptake effects, second counter-screen – HEK cells, counterscreen 2, counter-screen for KCC2 modulator project, confirmation (AID 1718;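 active = thallium flux slope above the same plate's solvent-control mean plus 3 SD in both duplicate wells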;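 note: run without ouabain in cells lacking the KCC2 cotransporter; slope of fluorescence scaled to its starting value between 10 and 20 s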); conditions: HEK293 parental, thallium flux FluoZin-2 fluorescence slope; at 10 µM
Summary of the method: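 Read-out: thallium influx rate; assay system: parental HEK cells; replication: slope calculated separately for each replicate well; signal: FluoZin2-AM fluorescence (0.5 µM), ex 480 nm, em 540 nm, kinetic 1 Hz; benchmarks: bumetanide 2 mM; schedule: overnight cell culture at 37 °C, 48 min dye loading, compound before thallium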

Solute carrier family 12 member 5 (Homo sapiens), sequence (Q9H2X9 whole entry, looked up): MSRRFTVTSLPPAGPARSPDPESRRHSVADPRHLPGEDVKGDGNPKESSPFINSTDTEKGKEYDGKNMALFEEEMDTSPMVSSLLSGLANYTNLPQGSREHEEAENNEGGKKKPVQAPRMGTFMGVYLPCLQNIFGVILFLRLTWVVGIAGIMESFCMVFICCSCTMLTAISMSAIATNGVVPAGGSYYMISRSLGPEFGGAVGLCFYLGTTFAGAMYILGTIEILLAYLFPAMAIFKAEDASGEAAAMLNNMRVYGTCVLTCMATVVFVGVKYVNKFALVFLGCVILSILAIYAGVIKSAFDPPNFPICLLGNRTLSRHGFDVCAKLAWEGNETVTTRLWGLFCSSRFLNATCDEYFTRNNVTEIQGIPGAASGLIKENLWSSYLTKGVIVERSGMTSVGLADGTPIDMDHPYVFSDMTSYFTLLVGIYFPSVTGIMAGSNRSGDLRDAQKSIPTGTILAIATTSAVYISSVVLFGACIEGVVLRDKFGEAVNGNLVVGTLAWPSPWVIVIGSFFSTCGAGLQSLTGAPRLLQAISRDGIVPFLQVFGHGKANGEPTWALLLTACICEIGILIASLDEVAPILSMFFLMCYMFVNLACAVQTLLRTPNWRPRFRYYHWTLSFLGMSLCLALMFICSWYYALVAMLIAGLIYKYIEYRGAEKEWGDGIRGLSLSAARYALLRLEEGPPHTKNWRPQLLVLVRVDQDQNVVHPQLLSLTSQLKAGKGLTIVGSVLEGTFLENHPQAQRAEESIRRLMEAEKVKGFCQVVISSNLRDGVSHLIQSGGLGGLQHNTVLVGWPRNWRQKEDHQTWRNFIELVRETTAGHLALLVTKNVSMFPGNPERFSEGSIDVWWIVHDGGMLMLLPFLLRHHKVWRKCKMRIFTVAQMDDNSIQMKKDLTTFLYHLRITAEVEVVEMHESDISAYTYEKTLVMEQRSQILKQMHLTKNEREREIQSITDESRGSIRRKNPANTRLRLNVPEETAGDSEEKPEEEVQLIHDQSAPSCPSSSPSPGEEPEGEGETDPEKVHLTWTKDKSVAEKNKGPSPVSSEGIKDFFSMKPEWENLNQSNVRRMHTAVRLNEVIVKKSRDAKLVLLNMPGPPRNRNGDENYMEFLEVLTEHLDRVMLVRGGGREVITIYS

Compound | normalised thallium flux (F/F0 slope) [1] | normalized thallium flux (PubChem AID 1714) | normalized thallium flux [2] | thallium flux rate (normalised fluorescence) [3] | raw Tl+ flux slope (below DMSO = inhibition, above = activation) [4] | thallium flux slope [5]
O=C(CSc1nnc(-c2cccs2)n1Cc1ccccc1)N1CCc2ccccc2C1 | 0.00645 | 0.00334 (active) | 0.0237 (active) | 0.00608 (active) | 0.0136 (active) | 0.00891 (active)
Cc1ccc(C)c(NC(=S)NNC(=O)c2csc(C)c2)c1 | 0.0109 | 0.013 (active) | 0.034 | 0.0173 (active) | 0.0256 (active) | 0.012
CCOC(=O)c1c(C)[nH]c(C)c1C(=O)CSc1nc(N)cc(N)n1 | 0.00797 | 0.00434 | 0.0294 | 0.00758 | 0.0193 | 0.0105
Cc1ccc(C2CC(=O)NC(SCC(=O)OCc3ccccc3)=C2C#N)o1 (centres undefined) | 0.0147 | 0.00407 | 0.0273 | 0.00691 | 0.0133 (active) | 0.00974
O=C(CNC(=O)c1ccco1)OCC(=O)c1ccccc1 | 0.00594 | 0.00472 | 0.0319 | 0.00754 | 0.0197 | 0.01
Cc1nn(-c2ccccc2)c2sc(C(=O)N(Cc3ccco3)C(C)C(=O)NC(C)(C)C)cc12 (centres undefined) | 0.00786 | 0.00436 | 0.0324 | 0.00693 | 0.0198 | 0.0103
CCC(=O)NC(=Nc1nc2ccccc2s1)NC(=O)CC | 0.00696 | 0.0683 (active) | 0.0951 (active) | 0.0894 (active) | 0.0811 (active) | 0.0859 (active)
CCOc1ccc(C(=O)NCCCN2CCCC2=O)cc1 | 0.00821 | 0.00728 | 0.0335 | 0.00778 | 0.0225 | 0.0108
CCC(C)Cn1c(O)cc2nn(-c3nc4ccccc4s3)c(=O)c-2c1C (centres undefined) | 0.00617 | 0.0393 (active) | 0.0456 (active) | 0.0308 (active) | 0.0409 (active) | 0.0328 (active)
CCc1c(SCCC(=O)O)nc2ccccc2c1C | 0.00619 | 0.00439 | 0.0283 | 0.00913 (active) | 0.0166 | 0.0104
O=C(N/N=C/c1coc2ccccc2c1=O)c1cc2ccccc2o1 | 0.0123 | 0.0194 (active) | 0.0374 | 0.0141 (active) | 0.0271 (active) | 0.0106
O=S(=O)(c1ccc(F)cc1)N1CCN(C(=S)NCc2ccco2)CC1 | 0.0076 | 0.0054 | 0.0354 | 0.00396 | 0.0185 | 0.0111
CCCCn1c(=S)[nH]c2ccccc2c1=O | 0.05 (active) | 0.179 (active) | 0.0834 (active) | 0.114 (active) | 0.145 (active) | 0.0577 (active)
Cc1oc(C(N)=O)cc1COc1ccc(C(N)=O)cc1 | 0.01 | 0.00743 | 0.0348 | 0.00438 | 0.0196 | 0.0116
O=C(Nc1nnc(-c2ccccc2)o1)c1cc(-c2cccs2)nc2ccccc12 | 0.0238 (active) | 0.108 (active) | 0.0377 | 0.0864 (active) | 0.0747 (active) | 0.0185 (active)
Cc1cccc(NS(=O)(=O)c2ccc(C)c(C(N)=O)c2)c1 | 0.00589 | 0.00471 | 0.0297 | 0.00787 | 0.0187 | 0.0102
COc1cccc(CNC(=O)Cc2csc(Nc3nc(=S)[nH]c4ccccc34)n2)c1 | 0.0104 | 0.0662 (active) | 0.0329 | 0.0306 (active) | 0.0519 (active) | 0.0141 (active)
O=C(NC(CC(=O)N1CCN(c2ccccc2)CC1)c1ccccc1)c1ccccc1Cl (centres undefined) | 0.00747 | 0.00528 | 0.0333 | 0.00637 | 0.019 | 0.00971
COCCNc1nc(-n2nc(C)cc2C)nc2sc3c(c12)CCCC3 | 0.00873 | 0.00523 | 0.0328 | 0.00524 (active) | 0.0165 (active) | 0.00908
Cc1nc(SCC(=O)N2CCc3ccccc3C2)c2c(C)c(C)sc2n1 | 0.0151 | 0.00522 | 0.0244 (active) | 0.00764 | 0.0144 | 0.0108

Compound | normalised thallium flux (F/F0 slope) [1] | normalized thallium flux (PubChem AID 1714) | normalized thallium flux [2] | thallium flux rate (normalised fluorescence) [3] | raw Tl+ flux slope (below DMSO = inhibition, above = activation) [4] | thallium flux slope [5]
COc1cc(NC(=O)c2ccccc2NS(=O)(=O)c2ccc(Cl)s2)cc(OC)c1 | 0.00642 | 0.00732 | 0.0336 | 0.00377 | 0.0161 (active) | 0.0111
CCOC(=O)CSc1nnc(CNC(=O)c2cccs2)n1-c1ccccc1 | 0.00872 | 0.00583 | 0.0307 | 0.00776 | 0.0178 | 0.0106
COc1ccc(C(=O)NN(C)c2nc(-c3ccccc3)cc(C)c2S(C)(=O)=O)cc1 | 0.0121 (active) | 0.0071 | 0.0316 | 0.00831 | 0.0204 | 0.0107
COc1ccc(C(=O)NC(=S)NNC(=O)c2c(-c3ccccc3)noc2C)cc1 | 0.00558 | 0.0445 (active) | 0.0501 (active) | 0.0354 (active) | 0.0401 (active) | 0.0396 (active)
CCn1c(=S)[nH]c2sc3c(c2c1=O)CCCCC3 | 0.0279 (active) | 0.092 (active) | 0.0959 (active) | 0.0964 (active) | 0.0856 (active) | 0.1 (active)
O=C(CSCc1ccccc1)N1CCc2ccccc21 | 0.00671 | 0.00485 | 0.027 | 0.0071 | 0.0219 (active) | 0.00997
COC(=O)c1sccc1NC(=O)c1cc(OC)c(OC)c(OC)c1 | 0.00806 | 0.00564 | 0.029 | 0.00681 | 0.0198 | 0.00953
CN(C)c1nc(=Nc2cccc(Cl)c2)ss1 | 0.0466 (active) | 0.104 (active) | 0.0563 (active) | 0.0721 (active) | 0.0696 (active) | 0.0487 (active)
O=c1[nH]c2ccccc2s1 | 0.00622 | 0.00492 | 0.0299 | 0.00725 | 0.0175 | 0.00982
NS(=O)(=O)c1ccc(NC(=S)NC(=O)c2cccnc2)cc1 | 0.00722 | 0.00594 (active) | 0.0316 | 0.00846 | 0.019 | 0.0122
N#Cc1nc(COc2ccc(-c3ccccc3)cc2)oc1NCc1cccnc1 | 0.00789 | 0.00445 | 0.029 | 0.00821 | 0.0173 | 0.01
COC(=O)c1sccc1NC(=O)CCC1CCCC1 | 0.00664 | 0.00434 | 0.032 | 0.00709 | 0.0186 | 0.00941
CC(=O)NNc1cc(=O)c2c(=O)n(C)c(=O)n(C)c2[nH]1 | 0.0167 | 0.00524 | 0.0281 | 0.00797 | 0.0159 | 0.0112
O=C(NNc1ccccc1Cl)C(O)(c1cccc(C(F)(F)F)c1)c1cccc(C(F)(F)F)c1 | 0.0066 | 0.018 (active) | 0.035 | 0.0219 (active) | 0.0285 (active) | 0.018 (active)
O=C(O)CCN(Cc1ccccc1)S(=O)(=O)c1c(Cl)cccc1Cl | 0.00789 | 0.00499 | 0.027 (active) | 0.00714 | 0.012 (active) | 0.0112
COc1ccc(-c2nc(CS(=O)CC(=O)N3CCc4ccccc4C3)c(C)o2)cc1 (centres undefined) | 0.00722 | 0.00429 | 0.0225 (active) | 0.00707 | 0.0124 (active) | 0.00907
CC(=O)NC(=S)NNC(=O)c1ccc(Br)cc1 | 0.00779 | 0.0133 (active) | 0.0358 | 0.0158 (active) | – | 0.0176 (active)
COc1ccc(CNC(=O)CCn2cccc2)cc1 | 0.0171 | 0.00443 | 0.0307 | 0.00777 | 0.0168 | 0.0101
CCc1cc(-c2n[nH]c(=S)n2CC(C)C)cs1 | 0.0137 (active) | 0.0351 (active) | 0.0359 | 0.0146 (active) | 0.0381 (active) | 0.0129 (active)
Cc1onc(-c2ccccc2)c1C(=O)NNC(=S)NC(=O)c1ccc(F)cc1 | 0.00605 | 0.0254 (active) | 0.0354 | 0.018 (active) | 0.0299 (active) | 0.0217 (active)
